Compound activity (PubChem)
TRPC4 potent = allosterically enhances the mouse TRPC4 cation channel. HEK293 TRPC4beta/mu-opioid, DAMGO EC20, Fluo-4 Ca2+ flux; active compounds read high. B-score at 10 µM. hit rate 0.42% among 310,000;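 active = B-score of calcium response area above 5 SD of library B-scores, with initial fluorescence ratio within 5 SD of library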
Target sequence (Q9QUQ5 whole entry, looked up): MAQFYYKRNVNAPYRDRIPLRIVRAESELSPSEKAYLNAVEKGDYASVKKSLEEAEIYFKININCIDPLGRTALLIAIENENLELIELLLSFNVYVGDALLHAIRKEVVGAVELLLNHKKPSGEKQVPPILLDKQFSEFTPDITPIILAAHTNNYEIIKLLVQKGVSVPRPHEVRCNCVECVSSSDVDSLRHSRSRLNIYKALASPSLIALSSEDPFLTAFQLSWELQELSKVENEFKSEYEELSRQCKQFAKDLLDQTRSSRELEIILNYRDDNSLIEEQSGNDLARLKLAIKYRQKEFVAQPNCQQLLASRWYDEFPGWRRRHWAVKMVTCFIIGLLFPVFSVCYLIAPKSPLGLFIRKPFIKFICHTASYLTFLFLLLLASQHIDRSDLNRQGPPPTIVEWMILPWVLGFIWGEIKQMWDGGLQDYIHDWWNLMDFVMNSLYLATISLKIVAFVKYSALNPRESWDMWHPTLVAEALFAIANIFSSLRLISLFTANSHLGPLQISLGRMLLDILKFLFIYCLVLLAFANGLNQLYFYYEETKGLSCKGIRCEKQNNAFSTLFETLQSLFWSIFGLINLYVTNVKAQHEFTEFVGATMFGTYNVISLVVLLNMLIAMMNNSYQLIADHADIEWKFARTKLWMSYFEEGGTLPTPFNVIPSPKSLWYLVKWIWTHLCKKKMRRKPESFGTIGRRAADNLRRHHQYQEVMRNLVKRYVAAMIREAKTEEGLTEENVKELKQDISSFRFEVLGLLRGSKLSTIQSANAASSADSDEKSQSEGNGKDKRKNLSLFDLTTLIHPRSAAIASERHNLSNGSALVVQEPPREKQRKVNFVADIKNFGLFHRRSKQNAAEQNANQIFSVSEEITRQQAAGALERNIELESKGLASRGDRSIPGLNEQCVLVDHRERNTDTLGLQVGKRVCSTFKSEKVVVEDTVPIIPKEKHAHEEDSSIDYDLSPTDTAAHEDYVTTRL
TRPC6 activator = mouse TRPC6 channel activation. HEK293-TRPC6 membrane potential dye fluorescence; active compounds read high. B-score at 10 µM. hit rate 0.13% among 310,000. AID 2550;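 active = B-score of the integrated fluorescence ratio above library mean plus 3 SD, and starting fluorescence ratio within library mean plus 5 SD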;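 also: higher score means more depolarization so channel activation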
TRPC4 block = inhibitors of mouse TRPC4 channel; hit rate 0.39% among 300,000; Q9QUQ5; B-score at 10 µM; HEK293 TRPC4beta/mu-opioid, DAMGO-evoked Fluo4 calcium flux; active compounds read low;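 active = B-score over 3 SD under the library average, no early fluorescence shift, positive overall ratio signal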
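Assay system: TRPC4beta/mu-opioid receptor HEK293 cell line; compound dosing: single concentration per test compound; detection: Fluo4 Ca2+ flux fluorescence; evaluation: per-well B score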
TRPC6 inhibitor = mouse TRPC6 channel inhibition; Q61143; HEK293-TRPC6, membrane potential dye, ACh-evoked depolarization; active compounds read low; B-score at 10 µM; hit rate 1.1% among 310,000;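 active = B-score under library mean minus 3 SD, initial fluorescence not abnormally high, positive integrated signal ratio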;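 also: B-score derived from integrated fluorescence ratio over the kinetic read; more negative B-score means stronger inhibition of depolarization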
TRPC4 agonist = activators of mouse TRPC4 channel; HEK293 TRPC4beta/mu-opioid, Fluo4 calcium fluorescence; active compounds read high; B-score at 10 µM; Q9QUQ5; hit rate 0.49% among 310,000;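 active = B-score above 5 SD of library B-scores, and initial fluorescence ratio not above library mean plus 5 SD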;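 also: positive B-score marks a calcium rise read as TRPC4 activation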
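Technique: kinetic Fluo4 calcium fluorescence; Test system: TRPC4beta and mu-opioid receptor HEK293 stable cells; Measure: B-scored integrated calcium fluorescence ratio; Benchmarks: low control buffer alone, high control maximal DAMGO; Schedule: 45 min room-temperature Fluo4 loading, 110 s read.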
TRPC4 sel inh 2 = mouse TRPC4 off-target activity of TRPC6 inhibitors, second screen | AID 2776 | shares compounds with TRPC6 inhibitor | hit rate 42% among 920 | HEK293 TRPC4/MOR, membrane potential dye fluorescence; channel activated by saturating DAMGO dose | inhibition, % at 10 µM;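 active = compounds whose fluorescence signal differed from control wells by over 3 SD, either direction, in both duplicate plates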
TRPC4 spec = selectivity of TRPC6 inhibitors: effect on mouse TRPC4; shares compounds with TRPC6 inhibitor; HEK293 TRPC4/mu-opioid, membrane potential fluorescence; activity change, negative = inhibition, % at 10 µM; hit rate 61% among 920;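 active = rise or fall in signal beyond 3 SD of buffer-only wells in both replicate plates, either sign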;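 also: integrated kinetic ratio of fluorescence range over baseline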
HEK293 MPD ctr 2-1 = parental HEK293 nonspecific activity of TRPC6 inhibitors, second screen | shares compounds with TRPC6 inhibitor | parental HEK293 membrane potential dye fluorescence; maximal acetylcholine challenge after compound addition | signal change vs control, % at 10 µM | hit rate 31% among 920;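 active = membrane potential signal moving either way by over 3 SD of the maximum-effect control, in both duplicate plates, meaning non-specific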
HEK293 MPD ctr-1 = checks TRPC6 inhibitor effects in parental HEK293 cells; shares compounds with TRPC6 inhibitor; parental HEK293 membrane potential dye fluorescence; membrane potential signal change, % at 10 µM; hit rate 60% among 920;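 active = membrane potential signal shifting up or down by more than 3 SD of buffer-only wells, on both duplicate plates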
HEK293 MPD ctr-2 = checks TRPC6 modulator effects in parental HEK293 cells | shares compounds with TRPC6 inhibitor | membrane potential dye fluorescence | membrane potential signal change, % at 10 µM | hit rate 51% among 2,400 | AID 488924;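 active = membrane potential signal moves up or down beyond 5 SD from buffer-only wells, on both duplicate plates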
HEK293 MPD ctr 2-2 = second check of TRPC6 modulator effects in parental HEK293 cells | shares compounds with TRPC6 inhibitor | membrane potential dye fluorescence; after compound, maximal acetylcholine stimulation | inhibition, % at 10 µM | hit rate 14% among 2,400;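 active = membrane potential signal drops by more than 5 SD from the mean control signal, in both duplicate plates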
TRPC4 ctr mod = tests whether TRPC6 modulators also affect mouse TRPC4; shares compounds with TRPC6 inhibitor; HEK293 TRPC4/mu-opioid, membrane potential fluorescence; percent change from control (negative = decrease, positive = increase), % at 10 µM; hit rate 69% among 2,400;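 active = membrane potential signal moved up or down beyond 5 SD of buffer control wells, in both duplicate plates, actives on both sides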
TRPC4 ctr inh 2 = second selectivity test of TRPC6 modulators against mouse TRPC4; shares compounds with TRPC6 inhibitor; HEK293 TRPC4/mu-opioid, membrane potential dye fluorescence; stimulated with maximal-effect DAMGO; inhibition, % at 10 µM; hit rate 55% among 2,400; AID 488928;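 active = drop in membrane potential signal beyond 5 SD of the control wells in both duplicate plates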;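 also: TRPC4 counter screen for TRPC6 hits run under conditions tuned for TRPC6 not TRPC4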
TRPC6 block conf = confirmation of mouse TRPC6 inhibitors | hit rate 43% among 3,300 | inhibition, % at 10 µM | HEK293-TRPC6, membrane potential dye, ACh-evoked depolarization | shares compounds with TRPC6 inhibitor;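 active = fluorescence ratio falls more than 5 SD below the full-stimulation control mean, in both duplicate runs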;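 also: integrated fluorescence ratio of peak minus minimum over baseline after agonist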
TRPC6 act conf = mouse TRPC6 activator confirmation; activation, % at 10 µM; hit rate 11% among 2,800; HEK293-TRPC6 membrane potential dye fluorescence, FDSS; shares compounds with TRPC6 inhibitor; AID 488961;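 active = ratio signal rise beyond 5 SD above unstimulated control wells' mean, seen in both duplicate runs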
A number is an active result; – = inactive; · = no result given. This is a sample that favours compounds with a hit; in the whole collection about 2.3% have one here.

SMILES	TRPC4 potent	TRPC6 activator	TRPC4 block	TRPC6 inhibitor	TRPC4 agonist	HEK293 MPD ctr-2	HEK293 MPD ctr 2-2	TRPC4 ctr mod	TRPC4 ctr inh 2	TRPC6 block conf	TRPC6 act conf	others
Cc1cccc(CS(=O)(=O)Cc2ccc(C(=O)NC3CCCCC3)o2)c1	–	–	–	–	–	·	·	·	·	·	·
COc1ccc(-c2cc3nc(C)cc(NCCO)n3n2)cc1	–	–	–	-9	–	-300%	–	-48%	49%	72%	–
O=C(NCCN1CCOCC1)c1c(O)nc2sccn2c1=O	–	–	–	–	–	·	·	·	·	·	·
Cc1c(-c2ccccc2)nc2ccccc2c1C(=O)O	–	–	–	–	–	·	·	·	·	·	·
COc1cc(C(Nc2ccccn2)c2c(NC(=O)c3ccco3)sc(C)c2C)cc(OC)c1OC (stereo not drawn)	–	–	–	–	–	·	·	·	·	·	·
CCOC(=O)N1CCN(S(=O)(=O)c2ccc(OCC)cc2)CC1	–	–	–	-6.2	–	–	–	31%	–	–	·
O=C(CN1CCCC1)N1c2ccccc2Sc2ccc(Cl)cc21	–	–	–	-5.5	–	96%	–	14%	47%	60%	·
COc1ccc(C(CNC(=O)Cc2ccccc2Cl)N2CCCCC2)cc1 (stereo not drawn)	–	–	–	–	–	·	·	·	·	·	·
NCCOc1ccccc1-c1ccccc1	–	–	–	–	–	·	·	·	·	·	·
COc1ccc(NC(=O)c2c(NC(=O)CNCc3ccco3)sc3c2CCC3)cc1	–	–	–	–	–	·	·	·	·	·	·
CC(C)(C)c1ccc(-c2nc3n(c(=O)c2C#N)CCS3)cc1	–	–	–	–	–	·	·	·	·	·	·
O=C(NNC(=S)Nc1ccccc1)c1ccco1	–	–	–	–	–	·	·	·	·	·	·
CCOC(=O)c1cnc2ccc(OCC)cc2c1N1CCN(C)CC1	–	–	–	-5.5	–	-110%	–	-18%	43%	–	–
CCOc1ccc(CCNC(=O)c2c(C)nn(-c3ccccc3)c2Cl)cc1OCC	–	–	–	–	–	·	·	·	·	·	·
CCN(CC)CCSc1nnc2c3ccccc3n(CCc3ccccc3)c2n1	–	–	–	-7.5	–	·	·	·	·	–	–	TRPC4 sel inh 2=18%;TRPC4 spec=0.5%;HEK293 MPD ctr 2-1=–;HEK293 MPD ctr-1=-198%
CCOCCCNC(=S)N1CCCN(c2nc3cc(C)ccc3cc2C#N)CC1	–	–	–	-10	–	·	·	·	·	75%	·	TRPC4 sel inh 2=–;TRPC4 spec=–;HEK293 MPD ctr 2-1=–;HEK293 MPD ctr-1=–
Cc1onc(-c2c(Cl)cccc2Cl)c1NC(=O)N1CCSCC1	–	12	–	–	–	–	–	–	–	–	–
CCN(CC)CCN(C(=O)Cn1nnc(-c2ccc(C)o2)n1)C(C(=O)NC(C)(C)C)c1cccs1 (stereo not drawn)	–	18	–	–	–	488%	–	112%	32%	–	242%
O=C1CC(c2ccc(F)cc2)CC(O)=C1C=NCCN1CCNCC1 (stereo not drawn)	–	–	–	–	–	·	·	·	·	·	·
Cc1cc(NCCO)c2cc(O)ccc2n1	–	–	–	-7.8	–	-252%	–	-47%	38%	54%	–
C(#CCN1CCCC1)CC(c1ccccc1)c1ccccc1	–	–	–	-8.6	–	·	·	·	·	–	·	TRPC4 sel inh 2=66%;TRPC4 spec=14%;HEK293 MPD ctr 2-1=–;HEK293 MPD ctr-1=15%
Cc1ccccc1OCC(=O)NCCS(=O)(=O)N1CCN(c2ccc(F)cc2)CC1	–	–	–	-10	–	·	·	·	·	95%	·	TRPC4 sel inh 2=–;TRPC4 spec=–;HEK293 MPD ctr 2-1=–;HEK293 MPD ctr-1=–
CN(C)C(=O)c1c([N+](=O)[O-])c(C(C)(C)C)nn1C	–	–	–	-6.2	–	–	–	–	–	–	–
N=c1n(CCN2CCOCC2)c2ccccc2n1CC(=O)c1ccc(Cl)c(Cl)c1	–	–	–	–	–	·	·	·	·	·	·
Cc1nc(SCC(=O)c2ccccc2)c(C#N)c(-c2ccco2)c1C(=O)NCc1ccco1	–	14.3	–	–	–	220.0%	–	16.0%	–	–	52.0%
SMILES	TRPC4 potent	TRPC6 activator	TRPC4 block	TRPC6 inhibitor	TRPC4 agonist	HEK293 MPD ctr-2	HEK293 MPD ctr 2-2	TRPC4 ctr mod	TRPC4 ctr inh 2	TRPC6 block conf	TRPC6 act conf	others
O=C1c2cccc(Cl)c2C(=O)c2c1cccc2N1CCCC1	–	–	–	-8.3	–	-98%	–	-26%	76%	–	–
CCOC(=O)c1c(CSc2ccccc2)n(C)c2cc(Br)c(O)c(CN(C)C)c12	–	–	–	-5.9	–	–	–	–	56%	44%	–
O=[N+]([O-])c1ncccc1OCc1ccccc1Br	–	–	–	–	–	·	·	·	·	·	·
CCOc1cc(S(=O)(=O)N2CCCCCC2)ccc1F	–	–	–	-6.7	–	·	·	·	·	–	–	TRPC4 sel inh 2=–;TRPC4 spec=–;HEK293 MPD ctr 2-1=–;HEK293 MPD ctr-1=–
CSc1nnc(C2CCN(CC(=O)Nc3ccccc3N3CCOCC3)CC2)n1C	–	–	–	–	–	·	·	·	·	·	·
CCOC(CNC(=O)CN1C(=O)COc2ccc(S(=O)(=O)N3CCOCC3)cc21)OCC	–	–	–	-5.2	–	–	–	–	–	–	–
CC(=O)Nc1cc(C(=O)NCc2ccco2)ccc1Sc1ccc(C)cc1	–	–	–	–	–	·	·	·	·	·	·
O=C(c1ccccc1)N1CCN(C2CCCCC2)CC1	–	–	–	–	–	·	·	·	·	·	·
